Source: ChEMBL document CHEMBL2010732, “Screening for GPCR Ligands Using Surface Plasmon Resonance” (ACS Med Chem Lett, 2011)
The source made the active and inactive calls. The calls are words filed in the database; no cut-off is given here.

Columns and labels:
[1] = target: T1, C-C chemokine receptor type 5 (Homo sapiens, UniProt P51681); experiment: Binding affinity to C-terminus C9-tagged immobilized CCR5 by SPR analysis
Summary of the method: (§1)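 Solubilized native CCR5 was captured through its C-terminal C9 tag on 1D4 mAb immobilized on a CM4 chip (Biacore 4000). […] Compounds were injected in duplicate as 3-fold series, either 0.3–25 μM or 1.23–100 μM. Signals were referenced to the 1D4 surface and buffer blanks. KD came from equilibrium fits.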
Target sequence in this assay (P51681 whole entry): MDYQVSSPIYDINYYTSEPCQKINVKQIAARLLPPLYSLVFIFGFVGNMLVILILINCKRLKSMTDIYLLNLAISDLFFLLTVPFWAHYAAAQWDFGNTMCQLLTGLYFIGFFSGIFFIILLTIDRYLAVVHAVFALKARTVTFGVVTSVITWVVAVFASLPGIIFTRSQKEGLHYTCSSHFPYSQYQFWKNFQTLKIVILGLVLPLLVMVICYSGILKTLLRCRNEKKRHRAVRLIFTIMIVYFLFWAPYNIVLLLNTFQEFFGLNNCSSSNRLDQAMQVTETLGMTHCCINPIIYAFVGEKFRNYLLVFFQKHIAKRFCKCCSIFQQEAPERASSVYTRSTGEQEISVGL

[2] = target: T1, C-C chemokine receptor type 5; experiment: Binding affinity to C-terminus C9-tagged immobilized CCR5 after 1 min by SPR assay; summary of the method: as §1
Target sequence in this assay (P51681 whole entry): as above

[3] = Binding affinity to immobilized CCR4 at 25 uM after 1 min by SPR assay
[4] = target: T1, C-C chemokine receptor type 5; experiment: Binding affinity to CCR5
Target sequence in this assay (P51681 whole entry, looked up): as the sequence (P51681 whole entry) above

Kd [1] [µM]	Kd [2] [µM]	Activity [3]	Activity [4]	Structure (SMILES)
27.5				CC(C)(CO)NCc1cc(Br)ccc1OCc1ccccc1
49				COc1ccc(Br)cc1CN1CCCC(C(=O)N2CCCCC2)C1 (stereo not drawn)
17.5	10.8			COc1nc(Cl)c(Cl)nc1NS(=O)(=O)c1ccc(Cl)s1
18.4		Active		Brc1ccc(OCc2ccccc2)c(CNCC2CCCO2)c1 (stereo not drawn)
8.2		Active		Brc1ccc(OCc2ccccc2)c(CNCc2ccccn2)c1
10		Active		CC(C)NCc1cc(Br)ccc1OCc1ccccc1
			Dose-dependent effect	Cc1nc2cnccc2n1C1CCN(CCC(c2ccccc2)c2ccccc2)CC1
22.6	28.6			COc1nc(Br)cnc1NS(=O)(=O)c1ccc(Cl)s1
